Source: PubChem BioAssay (several laboratories)
Shown are actives, neighbours in structure and some others; about 2.6% of the full set was active somewhere.
HSF-1 act: increases HSF-1 driven luciferase reporter signal | activation, % at 9 µM | NIH3T3-HGL HSF-1 luciferase reporter, MG132, 8 h; 100% = twice DMSO control signal | AID 504408 | 300,000 tested, 1.7% active;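 active means mean replicate activation of at least 50% with a set share of replicates each reaching 50%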;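 further: 0% = median of the neutral control wells and 100% = twice that signal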
Rad51 HR inh: blocks human Rad51 in homologous recombination; Q06609; hRad51 DNA strand exchange, fluorescence dequenching; AID 1385; 200,000 tested, 0.085% active; inhibition, % at 10 µM;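 active means inhibition above 40% at the single screening dose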;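 further: 0% = DMSO control wells and 100% = blanks with heterologous ssDNA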
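Test system – preformed human Rad51 ssDNA filaments · Reagent – Donor/quencher-labelled 47-bp dsDNA substrate · Incubation – 37 °C 15-min filament assembly, 30-min compound preincubation, 15-min exchange · Signal – FRET fluorescence dequenching, excitation 485 nm, emission 520 nm · Read-out – percent inhibition from fluorescence, normalised to plate control and blank means · Benchmarks – plate control and blank wells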
HSF1 inhib: HSF1 inhibition. NIH3T3-HGL HSE-luciferase, MG132-induced, luminescence 8 h; active compounds read low. activity change, negative = inhibition, % at 7.5 µM (by protocol). 300,000 tested, 0.77% active. AID 2098;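 active means more than half of replicate wells show activity change below -50%, luminescence cut by over half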;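 further: luciferase reports HSF-1 transcriptional activity via heat shock element; 0% = median of DMSO wells and -100% = zero luminescence signal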
Mdm2 ligase inh: blocks human Mdm2 ubiquitin ligase activity | Q00987 | cell-based MDM2 ubiquitination luciferase reporter, 2 h; 0 = plate control, 100 = twice control, blank-subtracted | signal enhancement, % at 5 µM | 210,000 tested, 0.11% active | AID 1230;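 active means signal enhancement of 30% or more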;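 further: luminescence tracks abundance of the self-degrading MDM2-luciferase fusion protein; higher signal means inhibition of MDM2 E3 ligase activity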
Target sequence (Q00987 whole entry, looked up, the tested form may be a part): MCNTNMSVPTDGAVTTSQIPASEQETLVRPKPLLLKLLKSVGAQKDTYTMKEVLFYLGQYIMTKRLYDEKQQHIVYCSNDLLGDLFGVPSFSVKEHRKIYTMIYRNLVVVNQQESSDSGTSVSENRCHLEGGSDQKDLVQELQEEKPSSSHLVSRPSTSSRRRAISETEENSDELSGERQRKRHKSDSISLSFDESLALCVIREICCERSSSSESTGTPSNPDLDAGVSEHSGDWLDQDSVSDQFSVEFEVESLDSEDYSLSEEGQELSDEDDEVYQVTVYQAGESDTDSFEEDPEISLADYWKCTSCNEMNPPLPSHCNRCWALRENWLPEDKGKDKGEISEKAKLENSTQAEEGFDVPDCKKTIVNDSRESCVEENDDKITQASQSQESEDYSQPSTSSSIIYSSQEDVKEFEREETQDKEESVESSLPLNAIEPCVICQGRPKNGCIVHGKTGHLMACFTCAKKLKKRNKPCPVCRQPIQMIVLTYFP
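Assay system: stable mammalian line carrying autodegrading MDM2–luciferase fusion reporter; Input: 2000 cells in each well; Compound dosing: single-point 5 µM; Schedule: 2 h compound exposure at 37 °C; Signal: SteadyLite luciferase luminescence after 15 min room-temperature reagent incubation; Evaluation: % luminescence enhancement versus blank-corrected plate control mean; Benchmarks: plate controls and plate blanks.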
HSV replic up: increases HSV replication in cells. AID 1956. 220,000 tested, 0.005% active. HSV replication augmentation in cells, fold increase. maximum fold increase; in the data active means maximum fold increase above about 1.5; tested in PC3 cells
Hsp70 act: switches on Hsp70 transcription; HeLa Hsp70 promoter luciferase reporter, luminescence; scaled: vehicle 0, proteasome-inhibitor control 100%; activation, % at 10 µM; 200,000 tested, 0.04% active;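 active means activation above the mean across all tested compounds plus 3 SD, cutoff set per campaign, cut at about 5.5% in these data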;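 further: 100% = MG132 at 30 µM as the positive control and 0% = DMSO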
Starred values were filed as active, the others as inactive.

CCN(CCCn1c(=S)[nH]c2ncccc2c1=O)c1ccccc1 was read as HSF-1 act 21, Rad51 HR inh -3, HSF1 inhib 6, Mdm2 ligase inh -5, HSV replic up inactive and Hsp70 act 0.
For COc1ccccc1CNC(=O)CCS(=O)(=O)c1ccc(Cl)cc1 the results were HSF-1 act 11 and HSF1 inhib 2.
O=S(=O)(c1ccc(Cl)c(Cl)c1)c1snnc1-c1ccccc1 was read as HSF-1 act 431*, Rad51 HR inh 7, HSF1 inhib 296, Mdm2 ligase inh -17, HSV replic up inactive and Hsp70 act 0.
For COc1ccc(C(=O)/C=C/Sc2nc3ccccc3o2)cc1 the results were HSF-1 act 93*, Rad51 HR inh 1, HSF1 inhib 73, Mdm2 ligase inh 27 and HSV replic up inactive.
`COc1cc(OC)cc(C(=O)Oc2ccc(/C=N/Nc3nc4ccccc4s3)cc2OC)c1` gave HSF-1 act 82*, Rad51 HR inh -3, HSF1 inhib 40, Mdm2 ligase inh 1, HSV replic up inactive and Hsp70 act 0.
Oc1ccc(Cl)cc1-c1cc(-c2ccco2)[nH]n1 was read as HSF-1 act 140*, Rad51 HR inh -5, HSF1 inhib 77, Mdm2 ligase inh 2, HSV replic up inactive and Hsp70 act 0.
For O=C(Nc1cccn(Cc2c(Cl)cccc2Cl)c1=O)c1ccc(Cl)cc1Cl the results were HSF-1 act 0, Rad51 HR inh -1, HSF1 inhib 3, Mdm2 ligase inh -15, HSV replic up inactive and Hsp70 act 0.
CN1CCc2c(sc3c2C(=O)NC(c2ccc(-c4ccc(Cl)cc4)o2)N3)C1 (stereo not drawn) was read as HSF-1 act -90, Rad51 HR inh -249, HSF1 inhib -86*, Mdm2 ligase inh 4 and HSV replic up inconclusive.
Screening Cc1cc(NC(=O)CSc2nc3c(sc4ccccc43)c(=O)n2CCc2ccccc2)n[nH]1 returned HSF-1 act 37, Rad51 HR inh 0, HSF1 inhib 39, Mdm2 ligase inh -9, HSV replic up inactive and Hsp70 act 0.
`CC(C)NC(=O)COc1coc(CN2CCN(c3cccc(Cl)c3)CC2)cc1=O` gave HSF-1 act 4 and HSF1 inhib -3.
`COc1ccccc1/C=C/c1nc2ccccc2c(=O)o1` gave HSF-1 act 27 and HSF1 inhib 24.
COc1cccc(-c2nc3sc4c(c3c(=O)[nH]2)CCCCC4)c1 was read as HSF-1 act 53*, Rad51 HR inh -5, HSF1 inhib 26, Mdm2 ligase inh -24, HSV replic up inactive and Hsp70 act 0.
`CCOc1ccc(CCNC(=O)COC(=O)c2cccc(S(=O)(=O)N3CCOCC3)c2)cc1OCC` gave HSF-1 act -8 and HSF1 inhib 2.
`COc1ccc2oc(C(=O)NC3CCCCC3)c(C)c2c1` gave HSF-1 act 61* and HSF1 inhib 37.
`CS(=O)(=O)Nc1cccc(C2=NN(S(C)(=O)=O)C(c3ccccc3)C2)c1` (stereo not drawn) gave HSF-1 act 11, Rad51 HR inh 43*, HSF1 inhib 0, Mdm2 ligase inh -1, HSV replic up inactive and Hsp70 act 0.
Screening CCC(C)Nc1nc(Cl)nc(N(C#N)CN2C(=O)c3ccccc3S2(=O)=O)n1 (stereo not drawn) returned HSF-1 act 76*, Rad51 HR inh -23, HSF1 inhib 54, Mdm2 ligase inh -10, HSV replic up inactive and Hsp70 act 0.
Screening COc1ccccc1C(=O)Nc1nc2ccccc2s1 returned HSF-1 act -90 and HSF1 inhib -88*.
For Cc1[nH]c2ccccc2c1CN1CCC(Cc2ccccc2)CC1 the results were HSF-1 act 3, Rad51 HR inh 33, HSF1 inhib 5, Mdm2 ligase inh 1, HSV replic up inactive and Hsp70 act 0.
O=C(CCc1ccccc1)N=C1SC2CS(=O)(=O)CC2N1Cc1ccccc1 (stereo not drawn) was read as HSF-1 act 7 and HSF1 inhib 4.
